Columns and labels:
Rattus norvegicus [1] = test: Blood glucose concentration at 2 hours after the administration in glucose-primed rat; assay type: functional
How it was run: (§1)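 Male Sprague-Dawley rats (140-150 g), groups of six, fasted 16 h, then given 100 mg glucose sc in 0.5 mL isotonic NaCl. Test compound given orally right after as an aqueous carboxymethylcellulose suspension (0.5 mL); controls received vehicle. Blood was taken by cardiac puncture under light ether anesthesia 2 h later. Glucose measured by Autoanalyzer modification of Hoffman method; mean percent change versus control group.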

Rattus norvegicus [2] = species: Rattus norvegicus; test: Percent change in blood glucose concentration in glucose-primed rat to that of control rats.; assay type: functional; how it was run: as §1
Rattus norvegicus [3] = test: Blood glucose concentration 2 hours after the administration in glucose-primed rat at 100 mg/kg.; assay type: functional; how it was run: as §1
Rattus norvegicus [4] = test: Percent reduction in blood glucose after perorally administration of compound at 80 mg/kg in non-glucose-primed rat; assay type: functional; conditions: route oral
Cavia porcellus [5] = test: Percent reduction in blood glucose after perorally administration of compound at 25 mg/kg in normal fasted guinea pig; assay type: functional; conditions: route oral
How it was run: (§2)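 Hartley guinea pigs (450-500 g), male and female, grouped by sex in fours, food withheld 18 h, water allowed. Zero-time blood taken by cardiac puncture, then oral dosing, with a second cardiac sample 5 h later. Reported as percent change in blood glucose relative to the pretreatment value.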

Rattus norvegicus [6] = test: Percent reduction in blood glucose after perorally administration of compound at 120 mg/kg in non-glucose-primed rat; assay type: functional; conditions: route oral
Rattus norvegicus [7] = test: Percent reduction in blood glucose after perorally administration of compound at 100 mg/kg in alloxanized rat; assay type: functional; conditions: route oral
How it was run: (§3)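 Male Sprague-Dawley rats (180-220 g) made diabetic with 225 mg/kg alloxan monohydrate intraabdominally; glucosuria checked by reagent strip after 3 days, positives grouped in sixes. Control tail-vein blood taken, oral compound given, blood resampled at 5 h. Reported as percent change in blood glucose versus pretreatment.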

Rattus norvegicus [8] = test: Percent reduction in blood glucose after perorally administration of compound at 100 mg/kg in glucose-primed rat; assay type: functional; conditions: route oral; how it was run: as §1
Rattus norvegicus [9] = test: Percent reduction in blood glucose after perorally administration of compound at 100 mg/kg in non-glucose-primed rat; assay type: functional; conditions: route oral
Rattus norvegicus [10] = test: Percent reduction in blood glucose after perorally administration of compound at 25 mg/kg in adrenalectomized rat; assay type: functional; conditions: route oral
[11] = Lethal dose after peroral administration in mouse; conditions: in vivo, po
[12] = Lethal dose after intraperitoneal administration in mouse; conditions: in vivo, ip
Rattus norvegicus [13] = test: Percent reduction in blood glucose after perorally administration of compound at 300 mg/kg in alloxanized rat; assay type: functional; conditions: route oral; how it was run: as §3
Rattus norvegicus [14] = test: Percent reduction in blood glucose after perorally administration of compound at 50 mg/kg in glucose-primed rat; assay type: functional; conditions: route oral; how it was run: as §1
Cavia porcellus [15] = test: Percent reduction in blood glucose after perorally administration of compound at 100 mg/kg in normal fasted guinea pig; assay type: functional; conditions: route oral; how it was run: as §2
Rattus norvegicus [16] = test: Percent reduction in blood glucose after perorally administration of compound at 25 mg/kg in glucose-primed rat; assay type: functional; conditions: route oral; how it was run: as §1
Rattus norvegicus [17] = test: Percent reduction in blood glucose after perorally administration of compound at 250 mg/kg in glucose-primed rat; assay type: functional; conditions: route oral; how it was run: as §1
Rattus norvegicus [18] = test: Percent reduction in blood glucose after perorally administration of compound at 500 mg/kg in glucose-primed rat; assay type: functional; conditions: route oral; how it was run: as §1
Cavia porcellus [19] = test: Percent reduction in blood glucose after perorally administration of compound at 160 mg/kg in normal fasted guinea pig; assay type: functional; conditions: route oral; how it was run: as §2
Rattus norvegicus [20] = test: Percent reduction in blood glucose after perorally administration of compound at 10 mg/kg in adrenalectomized rat(p= 0.05); assay type: functional; conditions: route oral
Rattus norvegicus [21] = test: Percent reduction in blood glucose after perorally administration of compound at 20 mg/kg in adrenalectomized rat; assay type: functional; conditions: route oral
Cavia porcellus [22] = test: Percent reduction in blood glucose after perorally administration of compound at 125 mg/kg in normal fasted guinea pig; assay type: functional; conditions: route oral; how it was run: as §2
Rattus norvegicus [23] = test: Percent reduction in blood glucose after perorally administration of compound at 25 mg/kg in non-glucose-primed rat; assay type: functional; conditions: route oral
Rattus norvegicus [24] = test: Percent reduction in blood glucose after perorally administration of compound at 10 mg/kg in glucose-primed rat; assay type: functional; conditions: route oral; how it was run: as §1
Cavia porcellus [25] = test: Percent reduction in blood glucose after perorally administration of compound at 150 mg/kg in normal fasted guinea pig; assay type: functional; conditions: route oral; how it was run: as §2
Rattus norvegicus [26] = test: Percent reduction in blood glucose after perorally administration of compound at 25 mg/kg in adrenalectomized rat; conditions: route oral
Rattus norvegicus [27] = test: Percent reduction in blood glucose after perorally administration of compound at 29.2 mg/kg in alloxanized rat; assay type: functional; conditions: route oral; how it was run: as §3
Rattus norvegicus [28] = test: Percent reduction in blood glucose after perorally administration of compound at 100 mg/kg in non-glucose-primed rat; conditions: route oral
Cavia porcellus [29] = test: Percent reduction in blood glucose after perorally administration of compound at 30 mg/kg in normal fasted guinea pig; assay type: functional; conditions: route oral; how it was run: as §2
Rattus norvegicus [30] = test: Percent reduction in blood glucose after perorally administration of compound at 300 mg/kg in non-glucose-primed rat; conditions: route oral

SMILES	Blood glucose (Rattus norvegicus [1])	Change (Rattus norvegicus [2])	Blood glucose (Rattus norvegicus [3])	also measured
COC(=O)c1cc(C)n(/C(=N\c2ccc(OC)c(OC)c2)c2ccccc2)n1	58%	34.1%		
COC(=O)c1cc(-c2ccc(Cl)cc2)n(/C(=N\C2CCCCC2)c2ccccc2)n1		4.4%	84.9%	
COC(=O)c1cc(C)n(/C(=N\c2ccc(Cl)cc2)c2ccccc2)n1		5.5%	78.7%	
COC(=O)c1cc(C)n(/C(=N\CC(C)C)c2cccc(C(F)(F)F)c2)n1		25.2%	62.2%	
COC(=O)c1cc(C)n(/C(=N\CC(C)C)c2ccccc2)n1		25.5%	59.7%	
COC(=O)c1cc(C)n(/C(=N\C2CCCCC2)c2ccccc2OC)n1	68.4%	20.5%		
COc1ccc(/N=C(/c2ccccc2)n2nc(C)cc2C)cc1	60.6%	27.2%		
COC(=O)c1cc(C)n(/C(=N\CC(C)C)c2ccc(F)cc2)n1		1.3%	68.9%	
COC(=O)c1cc(-c2ccc(Cl)cc2)n(/C(=N\C2CCCCC2)c2ccccc2OC)n1		12.9%	69.2%	
N=C(N)NC(=N)NCCc1ccccc1 [PHENFORMIN]				Reduction (Rattus norvegicus [4]): 25.3%; Reduction (Cavia porcellus [5]): 46%; Reduction (Rattus norvegicus [6]): 52.9%; Reduction (Rattus norvegicus [7]): 62%; Reduction (Rattus norvegicus [8]): 0%
COC(=O)c1cc(C)n(/C(=N\c2ccc(OC)cc2)c2ccccc2)n1	62.2%	40%		Reduction (Rattus norvegicus [9]): 31.5%; Reduction (Rattus norvegicus [10]): 44.3%; LD50 [11]: 1000 mg/kg; LD50 [12]: 1000 mg/kg; Reduction (Rattus norvegicus [13]): 49%; Reduction (Rattus norvegicus [14]): 33.8%; Reduction (Cavia porcellus [15]): 21%; Reduction (Rattus norvegicus [16]): 35.2%; Reduction (Rattus norvegicus [8]): 51.3%
Cc1ccc(S(=O)(=O)NC(=O)NN2CCCCCC2)cc1 [TOLAZAMIDE]				Reduction (Rattus norvegicus [17]): 42.9%; LD50 [11]: 1000 mg/kg; LD50 [12]: 1000 mg/kg; Reduction (Rattus norvegicus [18]): 51.1%; Reduction (Rattus norvegicus [7]): 0%; Reduction (Cavia porcellus [15]): 33.5%; Reduction (Rattus norvegicus [16]): 50%; Reduction (Cavia porcellus [19]): 25%; Reduction (Rattus norvegicus [20]): 75.8%; Reduction (Rattus norvegicus [21]): 85.6%; Reduction (Cavia porcellus [22]): 26.7%; Reduction (Rattus norvegicus [23]): 29.4%; Reduction (Rattus norvegicus [24]): 28.1%; Reduction (Cavia porcellus [25]): 30.4%
COC(=O)c1cc(C)n(/C(=N\c2ccc(C)cc2)c2ccccc2)n1	71.9%	18.9%		
COC(=O)c1cc(-c2ccc(Cl)cc2)n(/C(=N\c2ccc(Cl)cc2)c2ccccc2)n1		1.2%	77.7%	
COC(=O)c1cc(C)n(/C(=N\c2cccc(C)c2C)c2ccccc2)n1		8.3%	75.6%	
C=CC/N=C(/c1ccccc1)n1nc(C(=O)OC)cc1C		7%	69.6%	
COC(=O)c1cc(-c2ccc(Cl)cc2)n(/C(=N\c2ccccc2)c2ccccc2)n1		5.6%	81.1%	
CCCC/N=C(/c1ccccc1)n1nc(C(=O)OC)cc1C		21.2%	66.1%	
COC(=O)c1cc(C)n(/C(=N\c2cccc(OC)c2)c2ccccc2)n1	63%	22%		
COC(=O)c1cc(C)n(/C(=N\c2ccccc2)c2ccccc2C)n1	57.7%	21.4%		

SMILES	Blood glucose (Rattus norvegicus [1])	Change (Rattus norvegicus [2])	Blood glucose (Rattus norvegicus [3])	also measured
CC/N=C(/c1ccccc1)n1nc(C)cc1C		24.7%	58.6%	
Cc1cc(C)n(/C(=N\C2CCCCC2)c2ccccc2)n1		13.6%	69.8%	
COC(=O)c1cc(-c2ccc(Cl)cc2)n(/C(=N\c2ccccc2)c2ccccc2C)n1		6.3%	71.1%	
COC(=O)c1cc(C)n(/C(=N\c2ccccc2)c2ccccc2OC)n1	58.3%	25.7%		
COC(=O)c1cc(C)n(/C(=N\c2ccccc2)c2ccccc2Cl)n1		8.9%	70%	
COC(=O)c1cc(-c2ccc(Cl)cc2)n(/C(=N\c2ccc(C)cc2)c2ccc(C)cc2)n1		9%	69.8%	
CCC/N=C(/c1ccccc1)n1nc(C(=O)OC)cc1C		6.2%	80.5%	
COC(=O)c1cc(C)n(/C(=N\CCC(C)C)c2ccccc2)n1		1.3%	91.3%	
COC(=O)c1cc(C)n(/C(=N\C2CCCCC2)c2ccccc2)n1	52.1%	34.5%		Reduction (Rattus norvegicus [26]): 32%; LD50 [11]: 1000 mg/kg; LD50 [12]: 1000 mg/kg; Reduction (Rattus norvegicus [27]): 29.5%; Reduction (Rattus norvegicus [1]): 27%; Reduction (Rattus norvegicus [28]): 7.6%; Reduction (Cavia porcellus [29]): 0%
COC(=O)c1cc(C)n(/C(=N\c2ccccc2)c2ccc(Cl)c(Cl)c2)n1	101.5%	24.3%		
COC(=O)c1cc(-c2ccc(Cl)cc2)n(/C(=N\c2ccc(OC)cc2)c2ccccc2)n1		3.9%	78.4%	
COC(=O)c1cc(C)n(/C(=N\c2ccccc2)c2ccccc2)n1	58%	34.3%		
COC(=O)c1cc(C)n(/C(=N\c2cccc(C(F)(F)F)c2)c2ccccc2)n1	57.9%	33.5%		
CCCCNC(=N)NC(=N)N [BUFORMIN]				LD50 [11]: 300 mg/kg; LD50 [12]: 140 mg/kg; Reduction (Rattus norvegicus [27]): 21.9%; Reduction (Rattus norvegicus [30]): 25.9%; Reduction (Rattus norvegicus [8]): 0%; Reduction (Cavia porcellus [29]): 50%
COC(=O)c1cc(C)n(/C(=N\CC(C)C)c2ccc(C)cc2)n1		19%	65.2%	
Cc1cc(C)n(/C(=N\c2ccccc2)c2ccccc2)n1	72.1%	18.3%		
Cc1cc(C)n(/C(=N\CC(C)C)c2ccccc2)n1		10.6%	62.8%	
COC(=O)c1cc(C)n(/C(=N\c2ccc(C)cc2)c2ccc(C)cc2)n1	60.4%	25.4%		
CC/N=C(/c1ccccc1)n1nc(C(=O)OC)cc1C		34%	54.9%	
COC(=O)c1cc(C)n(/C(=N\c2ccccc2OC)c2ccccc2)n1	96%	35.1%		
